Experimental data taken from the EternaBench riboswitch data.

Test system: MS2 coat protein
Test: apparent Kd, MS2 coat protein; higher = weaker binding; RNA-MaP array; FMN 200 µM where present
How it was run: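 On Illumina sequencing-chip clusters, designs were transcribed by stalled E. coli RNA polymerase and titrated with SNAP-549-labelled MS2 coat protein (0.7 or 1.5 nM, doubling to 3 µM), without and then with constant ligand, in 100 mM Tris-HCl pH 7.5, 80 mM KCl, 4 mM MgCl2, BSA, DTT, yeast tRNA and Tween-20. Apparent Kd is the median of filtered per-cluster curve fits to green signal normalised to red-channel RNA signal and control-cluster median Fmax.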

[1] = designed as: OFF switch for flavin mononucleotide, no ligand
[2] = ligand present: flavin mononucleotide, designed as: OFF switch for flavin mononucleotide
[3] = designed as: ON switch for flavin mononucleotide, no ligand
[4] = ligand present: flavin mononucleotide, designed as: ON switch for flavin mononucleotide

| Sequence | apparent Kd [1] [nM] | apparent Kd [2] [nM] | apparent Kd [3] [nM] | apparent Kd [4] [nM] |
| --- | --- | --- | --- | --- |
| CUUUAGCUAGGAUAUACAUGAGGAUCACCCAUGUUAGCGGUCCAUUGGGCCGCGGGUUGUAGAAGGAGCAUUAA | 30.8 | 56.8 | – | – |
| AUUUAGUGCGAGAAGGCGUGGUCACAUGAGGAUCACCCAUGUCAGUACACGAGGAUAUCGAUCCGCUAUGUAAACCUAGGCGGC | – | – | 101 | 6.89 |
| AUAAAUCAUGUAGGAUAUGCGUGGCGAAGCUAUGCAGAAGGACAUGAGGAUCACCCAUGUCUAUCCGUCUGCGUACAGACGGAA | 26.2 | 216 | – | – |
| AUUAUUAUAUUAUACAUGAGGAUCACCCAUGUUAUAAGUCAUGAGGAUAUGGUUAUGUAGAUUUGCCAGAAGGCAUUUAACUUA | – | – | 14.9 | 9.91 |
| AUCAGCUCGUCAGGAUAUACGUAACUGCGUCAGCAGUGUGGUAAGAUCACAUGAGGAUCACCCAUGUAGAAGGGACGAGCUGAU | – | 529 | – | – |
| CCGGAUUAGGAGGAUAUAGGAGUCGAUAGACACCUAGAAGGCCUAACAUGAGGAUCACCCAUGUGUCCUACCGG | 21.9 | 90.8 | – | – |
| AUAAGUUCGUCAGGAUAUACAUGAGACAGUAAUGUUUCAGGUAUGAUCACAUGAGGAUCACCCAUGUAGAAGGGACGAGCUUAU | 6.48 | 20.6 | – | – |
| AAAUUUAACGAAGGAUAUGGUGACAUGAGGAUCACCCAUGUUAAUUUUGUGAUCUUGUUUAAGUUCCAGAAGGUCGUAUACAUA | 210 | 600 | – | – |
| GGUACUCAAAGAGUACUUGGUCGAACAUGAGGAUCACCCAUGUAGGAUAUGCGAAGCAAGAAGUAGCAGAAGGGCAUGUGCAGC | 17.7 | 16.1 | – | – |
| AGCUGUGGCCGAGGAUAUCUGUCCCAUAAAACCGAAAUAUAAUCGGACAUGAGGAUCACCCAUGUAGAGAAGGCGGUCUCAGCA | 44.1 | 70.7 | – | – |
| GGGCGACAUGAGGAUCACCCAUGUAAGGAUAUACAACUGCCCACUAAAAUCUGGGCUGGUAGAAGGUGCAGAAA | 35.7 | 42.8 | – | – |
| UUCAAAUUCGUAGGAUAUGUAUAAAUUAUCUACAUGAGGAUCACCCAUGUUUUCAUUUUAAAUUGACAGAAGGACGUAAUCUUA | – | – | 16.4 | 7.87 |
| AUAAGGUUCUUCAAGGUGCUACAUGAGGAUCACCCAUGUGAGAGAAGGGCCCGUGGACUUGGAGGGUAGGAUAUCUCCAUGCGU | 8.32 | 10.1 | – | – |
| CAAACAAGUGCGAGCUGACACAUGAGGAUCACCCAUGUAACACAGGAUAUCUGUCAAGGCGUGAAAGAGAAGGGUGGUCGGAAA | – | – | 226 | 375 |
| GAAGCACAUGAGGAUCACCCAUGUGAGGAUAUCCGUCUGGUCCGGCCGGACCAGUACCGGAGAAGGCGCGUAAA | 59.1 | 42 | – | – |
| CCGUGGCAAGGAUAUACAUAGGAGAGGAAGGCAAGAGGUGGACAUGAGGAUCACCCAUGUAGAAGGUGCAGAUC | 226 | 236 | – | – |
| GGAUUGAAUGAGGAUAUCGUAUCGGGUACGAUGCGAGAAGGCAUGACAUGAGGAUCACCCAUGUAGUGUGGGUU | 415 | 685 | – | – |
| GUGGCUAGUGCAGGAUAUUAGCGCGUGUAGUGUUGAGAAGGGCACAUGAGGAUCACCCAUGUGAUCAAUCACUGUUAAGGUCGC | 12.7 | 25.3 | – | – |
| GAUUAACAUGAGGAUCACCCAUGUGAGGAUAUGGACUGGCUCACUUUUCGAUUCCCGUCUAGAAGGCGCAUCUU | 39.3 | 55.6 | – | – |
| GACUCGUAAGUGAGGAUAUGGCUGUGCAGCUACAGCCAGAAGGCACAUGAGGAUCACCCAUGUGAUGGAAUUUU | 15.9 | 30.6 | – | – |
| GUAGGAAUCACAGGAUAUGCAUGCGCCGCUUCGAUCUACAUGAGGAUCACCCAUGUGUGGUCCGUGUAGAAGGGUGUUUGCUAC | – | – | 80.8 | 34.7 |
| CUUAUGUGAGGAUAUGUACAGAAAAAACUGGGUGUAACUGUACAGAAGGCACAUGAGGAUCACCCAUGUGCCUU | 16.9 | 13.8 | – | – |
| CCAUGCAGUGUGAGGAUAUGCUGGUCCUUGGAUCAGCAGAAGGCACAUGAGGAUCACCCAUGUGAAUAGCGUGG | 44.6 | 356 | – | – |
| GAGCUCGAUGAGAAGGGUUACAUGAGGAUCACCCAUGUCGACCUUGGCGUAACAGGAUAUCAUCGGACUCAGUGCGUUGACCCA | 25.6 | 137 | – | – |

| Sequence | apparent Kd [1] [nM] | apparent Kd [2] [nM] | apparent Kd [3] [nM] | apparent Kd [4] [nM] |
| --- | --- | --- | --- | --- |
| UGAACGUUAGGAUAUACAUGAGGAUCACCCAUGUGUUAUGAGCAAUCAUCGAUAUGUUGUAGAAGGAACGCGCG | 24.9 | 26.3 | – | – |
| CCGCCUCUAGUCAGGAUAUUUACGGAAGAGCACGAAGAGAAGGGACAUGAGGAUCACCCAUGUUUGAUCACGGC | 30.5 | 31.4 | – | – |
| AAAUCACAUGAGGAUCACCCAUGUGAGGAUAUGAUACUAUGUACUUCGGUACAUAGUAUCAGAAGGCAUAUGGA | 23 | 35.9 | – | – |
| CCGCAAAUGCAGGAUAUCGUAUCGGAAACGAUACGAGAAGGGUAAACAUGAGGAUCACCCAUGUUCCUUAACGG | 17.9 | 17 | – | – |
| GUCUCGUGAGGAUAUCAUGAUUGACUUAAUUUAUUUUAGCGUGAGAAGGCACAUGAGGAUCACCCAUGUGAUUC | 19.5 | 21.3 | – | – |
| GUUUCACAUGAGGAUCACCCAUGUGAGGAUAUGGUUUCGCUGGCCGUAGCCAGUGGAACCAGAAGGCGCGUGAU | 60.7 | 71.1 | – | – |
| AAGAUCCCUGUUAGGAUAUAGAGAUCGCCUGGGUCCUAGAAGGAACAUGAGGAUCACCCAUGUGACGUAUAUGU | 100 | 228 | – | – |
| GUGAACGGAGGAUAUAUAUGGGCAGCAUACGCUGCAGCUUCACAUGAGGAUCACCCAUGUAGAAGGCUGUACAC | 7.64 | 23.9 | – | – |
| AGUGUCAUCGAGAAGGCCUCAACAUGAGGAUCACCCAUGUUGUAAUAUGGGAGGAUAUCGAUGAUACAGCUACGUUUCGUAGCU | – | – | 18.9 | 5.65 |
| GGAUUACAUGAGGAUCACCCAUGUGAGGAUAUCGAUGUCCUCCCUCCCGUGCGGGACUCGAGAAGGCACUUGGA | 51.9 | 78.8 | – | – |
| ACAUGAGGAUCACCCAUGUUGAAUUAGGAUAUUUGACUGCACAUGAGGUUCACCCAUGUUCAACCGGAGAAGGGAUUAAUAAUU | – | – | 82.5 | 83.6 |
| UGGUACUAGGGAGGAUAUGGAAAGAUACAUGAGGAUCACCCAUGUUUAAGAAUGCCGAGAGGCAACUAGAAGGCCCUAGUACCU | – | – | 11.1 | 5.29 |
| GUGCCUAACUAGAAGGCAGCAUGCAAAGCAUUCUGAGGAUAUGGGUUCCGGAAACGGACAUGAGGAUCACCCAUGUGGCACAAA | – | – | 482 | 34.7 |
| AGGGCAACAGGAUAUCAUACAAUCUACAUGAGGAUCACCCAUGUGCCUCUUUUCAUACUGUGAGAAGGGUUGUCGG | 64.8 | 63.8 | – | – |
| AAGGAGUGAGGAUAUGCUGCUCGUCACUUGCGUGAUGAGUAGCAGAAGGCACAUGAGGAUCACCCAUGUAAAAA | 41.5 | 49.7 | – | – |
| CAAAUCUGAGGAUAUCGAUUUUUGUACAUGAGGAUCACCCAUGUCCUUUUUAUUAAAUCCCGAGAAGGCAGUGUAU | 27.1 | 31.2 | – | – |
| GGACGUCACAUGAACAUGAGGAUCACCCAUGUAACUAGACAUGAGGAUAUGGAACCUAAUUGGUUCCAGAAGGCAUGGACGUCC | – | – | 194 | 32.2 |
| GGUACUCAAAGAGUACCAAUACGAACAUGAGGAUCACCCAUGUAGGAUAUGCUACUCAAAGAGUAGCAGAAGGAUAUGUGCUUA | 16.9 | 15.3 | – | – |
| AAUUGACACGUAGGAUAUCGAACUAUUUUAACACGAGAAGGACGUACAUGAGGAUCACCCAUGUUUAAUGGAGUAGAUAAGUUG | 154 | 290 | – | – |
| UGGUACAUCAUAGGAUAUCGUGUGUAAACAUGAGGAUCACCCAUGUCAUACGAGAGUAUGUAGAUCGAGAAGGAUGAUGUACCU | – | – | 18.1 | 16.1 |
| UUAAAUCAUGUAGGAUAUGCAUGGCGAAGCUACGCAGAAGGACAUGAGGAUCACCCAUGUGCUAGCUACCGAGUUCGGUGGCAA | 71.3 | 283 | – | – |
| AUAUAUAUAUCAGGAUAUGGACAGGCCUGUCCGUAUUGAGACAGUAACAUGAGGAUCACCCAUGUCCAGAAGGGAUAUAUAUAU | 51.5 | 59.2 | – | – |
| GUGGCCUAGGCACAGGAUAUGUUUCUCGUAACAUGAGGAUCACCCAUGUGCCUUUGAGAUUUUAUGCAGAAGGGUGCACGCCACG | – | – | 488 | 24.3 |
| GAGAGAGGAUGAGGAUAUGCAGUAAUAAUGAUAGCAGAAGGCAUAGACAUGAGGAUCACCCAUGUGGGAAUAAUCCAGAGAGAG | – | – | 188 | 272 |
